Bioassay records from PubChem BioAssay.
An excerpt weighted towards active compounds, which were near 3.5% of everything screened.
STAT1 act: activators of IFN-gamma induced STAT1 signaling; NIH 3T3 STAT1-luciferase reporter, luminescence; 100% = IFN-gamma alone, no compound; activation (% of control), % at 5.5 µM; actives 2.6% (n = 200,000); AID 932;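 active means activation above the screen-wide mean activation plus 3 SD, cut at about 130% in these data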;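 further: raw ratio to IFN-gamma control signal so 100% means no change and 0% no light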
Pf gamet viab: inhibitors of late stage P. falciparum gametocyte viability; P. falciparum stage V gametocytes, ATP luminescence, 24 h; inhibition, % at 10.9 µM; actives 0.065% (n = 150,000);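 active means inhibition above the mean plus 3 SD of compounds within the control limits, set per campaign, cut at about 38% in these data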;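 further: 0% = DMSO wells and 100% = medium only without gametocytes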
NF-kB neuron act: NF-kB expression increase, human neuronal cells. NF-kB reporter expression; hits give high values. fold change at 12.5 µM. actives 1.6% (n = 190,000). AID 1239; in the data active means fold change above about 3.3
FLuc inhib CS: inhibits firefly luciferase, flagging false hits in luciferase inhibition screens; inhibition, % at 10 µM; ATPLite firefly luciferase biochemical luminescence, 10 min; P08659; actives 1.5% (n = 200,000);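 active means inhibition above about 50% when tested at 10 µM, limit read from the data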
Target sequence (P08659 whole entry, looked up): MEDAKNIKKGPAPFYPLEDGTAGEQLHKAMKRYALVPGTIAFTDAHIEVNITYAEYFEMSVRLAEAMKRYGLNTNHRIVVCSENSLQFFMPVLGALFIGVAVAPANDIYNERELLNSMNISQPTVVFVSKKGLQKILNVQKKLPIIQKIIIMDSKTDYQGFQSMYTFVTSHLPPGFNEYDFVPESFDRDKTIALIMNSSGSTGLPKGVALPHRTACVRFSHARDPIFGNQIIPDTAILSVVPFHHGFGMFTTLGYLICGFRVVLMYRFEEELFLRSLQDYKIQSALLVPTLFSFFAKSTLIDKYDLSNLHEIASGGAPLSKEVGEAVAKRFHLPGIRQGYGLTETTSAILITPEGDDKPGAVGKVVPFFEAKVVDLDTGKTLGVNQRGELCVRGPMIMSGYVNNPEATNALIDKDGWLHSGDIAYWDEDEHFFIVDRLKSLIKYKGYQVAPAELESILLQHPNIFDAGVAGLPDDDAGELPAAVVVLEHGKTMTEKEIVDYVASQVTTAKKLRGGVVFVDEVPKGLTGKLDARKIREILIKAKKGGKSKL
APP 5'UTR act: activates APP 5'UTR luciferase reporter; SH-SY5Y APP 5'UTR luciferase reporter, luminescence; zero percent = DMSO vehicle wells; actives 1% (n = 190,000); AID 1276; activation, % at 2 µM;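 active means activation above a set limit, based on mean plus 3 SD of controls, cut at about 140% in these data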
FLuc stim CS: firefly luciferase counter-screen for stimulation assays; ATPlite luciferase biochemical, luminescence, 10 min; 0 = ATP-free wells, 1 = DMSO control; activation factor at 10 µM; 200,000 tested, under 10 active;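 active means luciferase activation factor, scaled between plate controls, of at least 2 with compound at 10 µM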
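Assay system: Luciferase/luciferin detection reagent, cell-free biochemical luciferase assay / Also added: ATP substrate / Schedule: 10 min at ambient temperature / Measured by: luminescence measurement of luciferase light output / Benchmarks: low control with PBS replacing ATP, high control enzyme plus ATP without compound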
* marks the source's active call; other numbers are inactive results; . = no result shown.

SMILES	STAT1 act	Pf gamet viab	NF-kB neuron act	FLuc inhib CS	APP 5'UTR act	FLuc stim CS
COc1ccc(NC(=O)c2onc(C)c2Cl)cc1	.	-8	.	.	.	.
COc1ccccc1C(=O)Nc1ccc2c(c1)OCCO2	140*	-10	3.5*	50	137*	0.5
c1ccc(CSc2ccc(-c3ccccn3)nn2)nc1	133*	-15	2.3	16	77	0.8
CC(=O)c1ccc(N=Nc2ccc(N(C)C)cc2)cc1	119	36	3.9*	53*	135	0.5
CSc1cccc(NC(=S)N(CCN(C)C)C(C)c2ccncc2)c1 (configuration not stated)	.	8	.	.	.	.
O=C(NC1CCCCC1)c1ccc(S(=O)(=O)NCc2cccnc2)cc1	91	.	0.88	-6	-4	1.1
CCOC(=O)c1sc2ccccc2c1OC(=O)c1ccc(C)cc1	103	.	0.62	-5	4	1.1
CCCN(C(=O)c1ccccc1N)c1c(C)n(C)n(-c2ccccc2)c1=O	98	19	1.3	0	23	1
O=C(CN1C(=O)c2ccccc2C1=O)NCCOc1ccccc1	.	10	.	.	.	.
NNC(=O)c1ccc(CSc2nc3ccccc3[nH]2)cc1	107	.	1.4	-2	5	1
Cc1cc(OCC(=O)NCCCN(C)C)cc(C)c1Br	99	.	0.78	-4	7	1
CCOC(=O)C1CCN(CCC(=O)Nc2ccc(Br)c(C)c2)CC1	.	-8	.	.	.	.
O=C(CSc1ncnc2c1nnn2-c1ccc(F)cc1)NCC1CCCO1 (configuration not stated)	98	.	1.1	22	-16	0.8
CCCS(=O)(=O)N1CCN=C1SCc1cccc2ccccc12	96	-2	0.82	0	14	1
O=c1[nH]c2ccccc2nc1/C=C(\O)C1CC1	98	.	1.6	0	2	1
CSc1nc2ccc(NC(=O)C3CCCO3)cc2s1 (configuration not stated)	132*	.	2.1	18	29	0.8
c1csc(-c2nnc(-c3ccc(N4CCOCC4)cc3)o2)c1	114	8	3.4*	71*	122	0.3
Cc1cc(NC(=O)c2ccc3c(c2)OCCO3)no1	93	.	4*	93*	106	0.1
O=C(COc1ccccc1)N1CCc2ccccc21	134*	0	2.4	40	78	0.6
CCOC(=O)CC(=O)CSc1nc2ccc(C)cc2cc1C#N	137*	12	8.3*	4	32	1
CCOC(=O)c1cnc(-c2ccccc2)nc1-c1ccccc1	109	-38	1.4	0	-17	1
O=c1[nH]c2ccccc2nc1C(F)(F)F	.	7	.	.	.	.
CCN(CC)S(=O)(=O)c1ccc(N2CCOCC2)c(NS(=O)(=O)c2cc(C(C)(C)C)ccc2C)c1	96	0	0.47	-7	17	1.1
COc1ccc(C(=O)Nc2cc3c(cc2Cl)OCCCO3)cc1	137*	.	4.3*	39	134	0.6
COc1ccc(S(=O)(=O)N2CCCC(C(=O)NCc3ccco3)C2)cc1Cl (configuration not stated)	94	.	0.92	2	22	1
SMILES	STAT1 act	Pf gamet viab	NF-kB neuron act	FLuc inhib CS	APP 5'UTR act	FLuc stim CS
CCNc1nc(C)c2cc(Br)c(=O)n(CC)c2n1	139*	14	1.6	-3	-17	1
O=C(/C=C/c1cccs1)N1CCc2ccccc21	134*	1	8.1*	92*	187*	0.1
COc1ccc2oc(=O)c(-c3nc(C)cs3)cc2c1	135*	-21	2.1	17	199*	0.8
CCCCc1c(C)c2ccc(OCC(C)=O)cc2oc1=O	133*	9	1.9	1	133	1
Cc1ccc(OC(=O)Nc2ccccc2)cc1	144*	.	0.98	51*	27	0.5
CN(c1ccccc1C(=O)Nc1ccc2c(c1)OCO2)S(C)(=O)=O	101	.	1.1	-5	-1	1
Cc1ccc(N2CCN(S(=O)(=O)N3CCCCC3)CC2)c(C)c1	100	8	0.89	-6	-6	1.1
CCOC(=O)c1ccccc1NC(=O)c1n[nH]c(=O)c2ccccc12	85	.	3.7*	-2	0	1
